The nature of experiment [1]: inhibitors of TNFa-induced NFkB p65 translocation, primary screen, imaging, HUVEC, MLSMR starter and 10KST1 sets (AID 438;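 active means inhibition above 20% together with a positive visual image hit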;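 further: compound added about 3h40 before a 20 min TNFalpha stimulation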;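 on inhibition: signal is the nuclear over cytoplasmic p65 intensity ratio per well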). The note with it: HUVEC TNFa-induced p65 nuclear translocation; cell count: measured here: nuclei count (cytotoxicity indicator), at 2.08 µM; inhibition: at 2 µM, stronger effect = higher value, 0% TNFa-plus-vehicle, 100% no-TNFa wells.
A short description of experiment [2]: inhibitors of E-selectin induction by TNFa, primary screen, imaging, HUVEC, immunofluorescence, MLSMR starter and 10KST1 sets (AID 487;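 active means visually confirmed hit in the image check and inhibition above 20%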;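 on inhibition: signal is fraction of cell area covered by stained E-selectin grains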;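 on nuclei count: 100% = median nuclei count of all wells on the same plate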). The note with it: HUVEC TNFalpha-induced E-selectin immunofluorescence imaging, at 2 µM; inhibition: stronger effect = higher value; nuclei count: measured here: cell number, toxicity.
A short description of experiment [3]: DUSP6 inhibitors restoring Erk phosphorylation by chemical complementation, primary imaging in DUSP6-transfected HeLa (AID 609;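 active means compounds giving at least 50% inhibition in the cell-based MKP-3 phosphatase rescue imaging test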;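 on inhibition: phospho-Erk level distribution per well compared with pooled transfected vehicle control wells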). Particulars: HeLa MKP-3 transfected, phospho-Erk imaging KS statistic, at 10 µM, cells stimulated with TPA for 15 min.
The target of experiment [4] is Dual specificity protein phosphatase 6 (Homo sapiens) (UniProt Q16828). The description is as above. Particulars: HeLa MKP-3 transfected, phospho-Erk imaging KS statistic; at 10 µM; stronger effect = higher value; cells stimulated with TPA for 15 min.
Dual specificity protein phosphatase 6 (Homo sapiens), sequence (Q16828 whole entry, looked up): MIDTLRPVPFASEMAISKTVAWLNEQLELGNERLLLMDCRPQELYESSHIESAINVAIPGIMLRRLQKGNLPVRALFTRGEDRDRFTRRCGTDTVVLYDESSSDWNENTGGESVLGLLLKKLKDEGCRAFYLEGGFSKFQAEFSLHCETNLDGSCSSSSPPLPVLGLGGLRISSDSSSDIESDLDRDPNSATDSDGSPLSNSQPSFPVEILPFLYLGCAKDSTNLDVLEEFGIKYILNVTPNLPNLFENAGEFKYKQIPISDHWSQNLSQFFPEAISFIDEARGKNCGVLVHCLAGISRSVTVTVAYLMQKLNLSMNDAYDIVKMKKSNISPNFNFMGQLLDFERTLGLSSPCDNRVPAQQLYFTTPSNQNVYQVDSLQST
Experiment [5] concerns the target Voltage-gated potassium channel subunit beta-2 (Rattus norvegicus) (UniProt P62483). As to the kind of experiment: KvBeta enzyme negative modulators, primary screen, biochemical, NADPH fluorescence (AID 622;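 active means fluorescence slope higher than the sample average by over 3 SD, cut at about -0.22 in these data, passing the limit was not always enough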;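 further: slope of raw intensity against log time taken from 70 to 1610 s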). The note with it: recombinant KvBeta, 4-cyanobenzaldehyde reduction, at 10 µM, stronger effect = higher value.
Experiment [6] shares this target. Nature of the experiment: KvBeta positive modulators, primary screen, biochemical, NADPH fluorescence (AID 623;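 active means NADPH fluorescence slope more negative than the mean of all samples by about 3 SD, 99.7% confidence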;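 further: fluorescence intensity change per second fitted from 20 to 320 s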). Particulars: Recombinant KvBeta, NADPH fluorescence decrease slope, 10 min; at 10 µM; stronger effect = lower value.
Experiment [7] addresses Muscarinic acetylcholine receptor M4 (Homo sapiens) (UniProt P08173). Nature of the experiment: compounds altering M4/GIRK thallium flux, either direction, primary screen, M4 allosteric agonist project, cell-based, HEK293 M4/GIRK, BTC-AM (AID 625;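 active means fluorescence slope after compound addition differing from the mean of all tested samples at 99.7% confidence, mostly higher but some lower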;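 further: thallium influx through GIRK channels coupled to M4 in HEK293 cells with BTC-AM dye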). Particulars: at 10 µM, actives lie on both sides. Summed up:
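Material: M4/GIRK1/GIRK2 stable HEK293 cell line. Medium: pH 7.3 thallium assay buffer. Dosing: single compound concentration, 10 µM final. Schedule: 1 h dye loading, 2 min kinetic read. Measured by: kinetic fluorescence with BTC-AM dye. Read-out: post-addition slope, 15–24 s, of baseline-normalized fluorescence. Benchmarks: carbachol and DMSO controls.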

Experiment [8] can be described thus: inhibitors of larval lipid processing in zebrafish, primary screen, whole organism, PED6 fluorescence, gall bladder and intestine (AID 686).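 Further: larvae 5 to 7 days old with five fish per well; signal comes from phospholipase A2 cleavage of quenched PED6 carried via bile; overnight exposure to compound and PED6 before scoring.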 The note with it: Zebrafish larvae PED6 lipid processing, fluorescence scoring; screened at 20 µM (by protocol). The essentials: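 System: live zebrafish larvae aged 5-7 days, whole organism; measure: graded gall bladder and intestinal fluorescence inhibition per well; incubation: overnight exposure; reagent: ingested quenched lipid PED6 at 100 nM; signal: By-eye fluorescence microscopy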

The nature of experiment [9]: inhibitors of Chlamydomonas gravitaxis, primary screen, whole organism, Chlamydomonas reinhardtii, WT vs cilia-less mutant, absorbance, 96-well (AID 463189;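 active means inhibition at or above 50% relative to wild type and mutant plate controls; inactive means inhibition below 50%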;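 further: 0% = wild type cc124 cells in DMSO and 100% = ciliumless bld1 mutant cells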). The note with it: OD600 absorbance, 2 days, at 10 µM, stronger effect = higher value.
Setting [10] is: measured here: cell density z-score.
Setting [11] is: measured here: nuclear c-Myc green intensity z-score.
Setting [12] is: measured here: nuclear pErk red intensity z-score, stronger effect = higher value.

Active and inactive are the calls of the source.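 How the source made its calls, unless noted: active means a full or partial loss of lipid-probe fluorescence in the fish gall bladder, intestine or both, judged by eye; inactive means no fluorescence loss, or compound toxic to the fish.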

Muscarinic acetylcholine receptor M4 (Homo sapiens), sequence (P08173 whole entry, looked up): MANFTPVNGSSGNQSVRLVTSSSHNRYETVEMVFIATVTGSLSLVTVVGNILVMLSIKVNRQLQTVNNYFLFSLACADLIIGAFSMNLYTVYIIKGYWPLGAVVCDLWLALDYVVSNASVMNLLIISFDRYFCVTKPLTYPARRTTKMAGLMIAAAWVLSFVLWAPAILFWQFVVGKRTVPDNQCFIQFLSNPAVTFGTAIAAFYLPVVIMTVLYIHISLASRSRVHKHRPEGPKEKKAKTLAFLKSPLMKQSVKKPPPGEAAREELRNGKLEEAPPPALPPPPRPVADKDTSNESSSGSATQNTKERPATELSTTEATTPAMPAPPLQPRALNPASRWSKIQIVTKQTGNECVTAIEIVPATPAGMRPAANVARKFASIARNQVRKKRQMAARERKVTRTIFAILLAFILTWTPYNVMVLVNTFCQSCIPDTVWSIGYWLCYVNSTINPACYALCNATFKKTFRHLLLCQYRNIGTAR
Voltage-gated potassium channel subunit beta-2 (Rattus norvegicus), sequence (P62483 whole entry, looked up): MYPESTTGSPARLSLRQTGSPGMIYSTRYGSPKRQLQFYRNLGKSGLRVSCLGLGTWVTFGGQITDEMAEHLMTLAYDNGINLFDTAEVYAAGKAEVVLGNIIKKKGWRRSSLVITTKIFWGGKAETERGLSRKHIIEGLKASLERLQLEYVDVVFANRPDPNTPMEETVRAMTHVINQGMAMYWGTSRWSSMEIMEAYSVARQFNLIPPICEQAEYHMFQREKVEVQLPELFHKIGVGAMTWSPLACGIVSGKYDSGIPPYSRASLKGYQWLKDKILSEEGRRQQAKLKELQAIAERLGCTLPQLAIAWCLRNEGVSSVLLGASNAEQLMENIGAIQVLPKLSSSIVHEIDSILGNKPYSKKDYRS

On to `CCCn1nnc(NC(=O)c2cc(Br)cc(Br)c2OC)n1`, for which the cell count in [1] is 391. The inhibition in experiment [1] is -1.7% (inactive); in [2], -24.1% (inactive); in experiment [4], 20.2% (inactive); in experiment [9], 8.4% (inactive). Further, the nuclei count in experiment [2] was 127%. In addition, the z-score in [3] (setting [10]) is 0.877; in experiment [3] (setting [11]), 0.738; in experiment [3] (setting [12]), 0.427. Further, the fluorescence slope is -0.463 (inactive) in [5] and 0.00469 (inactive) in [7]. The NADPH fluorescence slope in [6] is -0.000102 (inactive). For the same molecule, the molecule was classed as inactive in experiment [8].

For the molecule `Cn1c(N2CCN(c3ccccn3)CC2)nc2c1c(=O)n(Cc1ccc(Cl)cc1)c(=O)n2C`, the cell count in experiment [1] turned out to be 678. Moreover, the inhibition in experiment [1] was 5.8% (inactive); in experiment [2], -153% (inactive); in [4], 27.8% (inactive); in [9] it was 24.6% (inactive). For the same molecule, in [2], the nuclei count came out at 180%. The z-score is -0.409 in experiment [3] (setting [10]), -1.46 in [3] (setting [11]) and -0.591 in [3] (setting [12]). Further, the fluorescence slope in experiment [5] was -0.498 (inactive); in experiment [7] it was 0.00592 (inactive). In addition, the NADPH fluorescence slope in experiment [6] is -2.6e-05 (inactive). For the same molecule, the molecule was called inactive in experiment [8].

On to `CC1(C)Cc2nc3sc4c(N(CCO)CCO)ncnc4c3cc2CO1`, for which, in [1], the cell count came to 383. In addition, the inhibition in [1] is -7.2% (inactive); in [2] it was 7.7% (inactive); in experiment [4] it was -4.59% (inactive); in experiment [9], 36.1% (inactive). In experiment [2], the nuclei count was 82.1%. Moreover, the z-score in [3] (setting [10]) was -1.35; in experiment [3] (setting [11]), 0.534; in experiment [3] (setting [12]) it was 1.17. Also, the fluorescence slope is -0.474 (inactive) in experiment [5] and 0.00508 (inactive) in experiment [7]. For the same molecule, in experiment [6], the NADPH fluorescence slope was -1.1e-05 (inactive). Besides, the molecule was classed as inactive in experiment [8].

As for `CCOC(=O)CSc1nc(N2CCOCC2)c2c(c1C#N)CC(C)(C)N(C)C2`, the cell count in experiment [1] turned out to be 531. Besides, the inhibition in experiment [1] is -4.6% (inactive); in experiment [2], -19.7% (inactive); in [4], 1.42% (inactive); in experiment [9], 33.8% (inactive). This molecule gave a nuclei count in experiment [2] of 102%. Also, the values for the z-score in experiment [3] (setting [10]), in [3] (setting [11]) and in experiment [3] (setting [12]) were -0.379, 0.944 and -0.77, respectively. For the same molecule, the fluorescence slope in experiment [5] is -0.505 (inactive); in [7], 0.00477 (inactive). Further, the NADPH fluorescence slope in experiment [6] is 4.1e-05 (inactive). Also, the call in [8] was inactive.

Turning to `N#Cc1nc(-c2cccs2)oc1NCc1ccc2c(c1)OCO2`, in [1], the cell count worked out at 624. In addition, the inhibition in experiment [1] was -4.4% (inactive); in [2], -132% (inactive); in experiment [4], 7.83% (inactive); in [9], 30.7% (inactive). In addition, the nuclei count in experiment [2] came out at 157%. In addition, the results for the z-score in experiment [3] (setting [10]), in [3] (setting [11]) and in experiment [3] (setting [12]) were -0.376, -0.933 and 0.595, respectively. Moreover, the fluorescence slope in [5] is -0.404 (inactive); in experiment [7] it was 0.00406 (inactive). For the same molecule, in [6], the NADPH fluorescence slope was -1.3e-05 (inactive). The molecule was classed as inactive in experiment [8].

Turning to `COC(=O)c1ccc(C2/C(=C(\O)c3cccc(OC)c3)C(=O)C(=O)N2CCCN2CCOCC2)cc1` (centres undefined), the cell count in [1] worked out at 620. Further, the inhibition in experiment [1] is -10.1% (inactive); in experiment [2], -57.4% (inactive); in experiment [4] it was 20.2% (inactive); in experiment [9] it was 14.7% (inactive). Further, the nuclei count in [2] stood at 150%. For the same molecule, the z-score in experiment [3] (setting [10]) was 0.836; in experiment [3] (setting [11]) it was -1.51; in [3] (setting [12]) it was -1.62. For the same molecule, the fluorescence slope in [5] is -0.507 (inactive); in [7], 0.00584 (inactive). Moreover, the NADPH fluorescence slope in [6] was -2e-05 (inactive). Further, in experiment [8], the result was inactive.

Regarding `Cc1cc2ccccc2cc(C)c1=O`, in experiment [1], the cell count is 388. Also, the inhibition in [1] is -6.2% (inactive); in experiment [2], -120% (inactive); in [4] it was -0.584% (inactive); in experiment [9] it was -12% (inactive). In addition, the nuclei count in experiment [2] was found to be 168%. The results for the z-score in experiment [3] (setting [10]), in [3] (setting [11]) and in experiment [3] (setting [12]) were 1.48, 0.00969 and -1.01, respectively. In addition, the fluorescence slope in experiment [5] was -0.453 (inactive); in experiment [7] it was 0.00444 (inactive). Also, the NADPH fluorescence slope in [6] is -9e-05 (inactive). The result in experiment [8] was inactive.

Regarding `O=C(NCCc1ccccc1)/C(=N\O)c1ccccc1`, the cell count in experiment [1] was determined as 555. Also, the inhibition in experiment [1] was -5.6% (inactive); in experiment [2] it was 19.1% (inactive); in experiment [4], 13.9% (inactive); in experiment [9], 2.81% (inactive). The same molecule displayed a nuclei count in experiment [2] of 182%. The figures for the z-score in experiment [3] (setting [10]), in [3] (setting [11]) and in [3] (setting [12]) were 1.61, -1.77 and -0.308, respectively. The fluorescence slope in experiment [5] is -0.404 (inactive); in [7] it was 0.00486 (inactive). The NADPH fluorescence slope in experiment [6] is -8.5e-06 (inactive). Moreover, in experiment [8], the call was inactive.

`Cn1c(=O)c2c(nc(N3CCC(C(N)=O)CC3)n2CCSc2nc3ccccc3s2)n(C)c1=O`: the cell count in experiment [1] worked out at 657. The inhibition was -10.1% (inactive) in experiment [1], -52% (inactive) in experiment [2], 7.42% (inactive) in [4] and 21.2% (inactive) in [9]. This molecule also yielded a nuclei count in experiment [2] of 183%. For the same molecule, the z-score in experiment [3] (setting [10]) was 0.335; in [3] (setting [11]), 0.459; in experiment [3] (setting [12]), -0.422. The fluorescence slope in experiment [5] was -0.431 (inactive); in [7] it was 0.00515 (inactive). Besides, the NADPH fluorescence slope in [6] is -6.4e-05 (inactive). Also, in experiment [8], the call was inactive.

With `Cc1nn(C)cc1/C=N/n1nnnc1N`, the cell count in [1] came out at 680. In addition, the inhibition in [1] was -10.2% (inactive); in experiment [2], -45.8% (inactive); in experiment [4], 4.37% (inactive); in [9], 11.8% (inactive). Moreover, the nuclei count in [2] came to 155%. Further, the z-score in experiment [3] (setting [10]) was 0.00474; in [3] (setting [11]) it was -1.39; in experiment [3] (setting [12]) it was 0.944. The fluorescence slope in experiment [5] is -0.487 (inactive); in experiment [7] it was 0.00512 (inactive). Also, the NADPH fluorescence slope in experiment [6] was -3.8e-05 (inactive). In addition, the molecule was classed as inactive in [8].

`C=CCn1c(SCC(=O)c2ccc(NS(=O)(=O)c3ccccc3)cc2)nnc1-c1cccs1`: the cell count in experiment [1] turned out to be 682. The inhibition in experiment [1] was 3.2% (inactive); in [2], -98.4% (inactive); in [4], -13.3% (inactive); in experiment [9], -10.7% (inactive). Moreover, the nuclei count in [2] stood at 156%. Further, the z-score in [3] (setting [10]) was -0.412; in [3] (setting [11]), -0.46; in experiment [3] (setting [12]), 0.993. The values for the fluorescence slope in experiment [5] and in experiment [7] were -0.473 (inactive) and 0.00636 (inactive), respectively. For the same molecule, the NADPH fluorescence slope in experiment [6] was -4.5e-05 (inactive). For the same molecule, the result in [8] was inactive.

As for `c1ccc(-n2ncc3c(NCC4CCCO4)ncnc32)cc1` (centres undefined), the cell count in experiment [1] was 597. Moreover, the inhibition is -4% (inactive) in experiment [1], -84.5% (inactive) in experiment [2], 1.42% (inactive) in [4] and -15.2% (inactive) in experiment [9]. This molecule also had a nuclei count in experiment [2] of 113%. In addition, the figures for the z-score in [3] (setting [10]), in experiment [3] (setting [11]) and in experiment [3] (setting [12]) were -2.6, -0.155 and 1.07, respectively. The fluorescence slope was -0.389 (inactive) in [5] and 0.00807 (inactive) in [7]. Further, the NADPH fluorescence slope in [6] is -9.3e-05 (inactive). For the same molecule, in [8], the result was inactive.

Turning to `CCSc1nc2sc3c(c2c(=O)n1C1CCCCC1)CCN(C)C3`, the cell count in [1] was 364. Moreover, the inhibition in experiment [1] is -10% (inactive); in experiment [2] it was -37.3% (inactive); in [4] it was -8.59% (inactive); in [9] it was -2.62% (inactive). The nuclei count in experiment [2] is 101%. Further, the z-score in experiment [3] (setting [10]) was -0.995; in experiment [3] (setting [11]) it was 0.578; in experiment [3] (setting [12]) it was 0.504. Moreover, the fluorescence slope in [5] was -0.419 (inactive); in experiment [7] it was 0.00313 (inactive). Besides, the NADPH fluorescence slope in experiment [6] is -6.1e-05 (inactive). Further, the call in [8] was inactive.
